# Test results reported in ChEMBL document CHEMBL1136740, “New active series of growth hormone secretagogues” (J Med Chem, 2003).
# Non-standard residues stand in square brackets, D forms with d. Residues, ends and D or L forms follow the SMILES beside them. dTrp(2-Me) = Cc1[nH]c2ccccc2c1C[C@@H](N)C(=O)O; Aib = CC(C)(N)C(=O)O
# Key:
# Rattus norvegicus = test: Ratio of GH release stimulated by 300 ug/kg of compound to that of GH release stimulated by 300 ug/kg of hexarelin in infant rat (sc injection); type: functional
# Method in brief: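 Male 10-day-old Sprague-Dawley pups, about 25 g, eight per group. Dosed sc at 300 µg/kg, with solvent as DMSO at final 1:300 dilution. Killed by decapitation 15 min later; trunk-blood plasma GH measured by RIA against the NIDDK rat standard, in ng/mL. Response compared with hexarelin at the same dose.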
# [1] = target: T1, Growth hormone secretagogue receptor type 1 (Homo sapiens, UniProt Q92847); test: Binding affinity towards human pituitary Growth hormone secretagogue receptor using [125I][Tyr4]-ghrelin as radioligand
# T1 sequence (Q92847 whole entry): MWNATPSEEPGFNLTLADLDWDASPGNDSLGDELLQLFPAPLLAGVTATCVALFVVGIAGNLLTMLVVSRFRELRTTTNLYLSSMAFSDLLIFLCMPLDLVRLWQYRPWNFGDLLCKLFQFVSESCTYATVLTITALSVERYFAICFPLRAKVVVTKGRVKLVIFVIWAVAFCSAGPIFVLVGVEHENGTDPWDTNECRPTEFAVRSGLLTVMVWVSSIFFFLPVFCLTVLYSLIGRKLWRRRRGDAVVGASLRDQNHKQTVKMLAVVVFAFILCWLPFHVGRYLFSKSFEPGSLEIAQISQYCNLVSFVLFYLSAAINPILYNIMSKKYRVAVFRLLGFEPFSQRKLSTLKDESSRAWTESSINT
# [2] = target: T1, Growth hormone secretagogue receptor type 1; test: Binding affinity towards cloned human Growth hormone secretagogue receptor type I in LLC PK-1 cells using [125I][His9]-ghrelin as radioligand; type: cell-based
# Canis familiaris = test: Concentration in dogs after oral administration at dose of 1 mg/kg after 180 min.; type: ADME, organism-based, Canis lupus familiaris; design: dose 1 mg/kg, route oral; conditions: dog, in vivo, 3 h
# Method in brief: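 Beagle dogs (4–6, 2–3 years, 11–15 kg, both sexes) dosed 1 mg/kg through an oral-gastric cannula in randomized sequence. Blood drawn from the cephalic vein at −20 min, then at 15–180 min into EDTA tubes. Plasma GH measured by canine GH RIA (sensitivity 0.4 ng/mL). Peak GH and AUC0–180 min by trapezoid method reported as mean ± SEM; sexes pooled.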
# [3] = Stimulating GH secretion in dogs after oral administration at dose of 1 mg/kg
Structure (SMILES),Ratio (Rattus norvegicus),IC50 [1],IC50 [2],GH AUC 0-180 (Canis familiaris),GH peak [3]
CN(C)C(C)(C)C(=O)N[C@H](Cc1c[nH]c2ccccc12)C(=O)N[C@H](Cc1c[nH]c2ccccc12)NC=O,0.69,,,,
CC(C)(N)C(=O)N[C@H](Cc1c[nH]c2ccccc12)C(=O)N[C@@H](Cc1c[nH]c2ccccc12)NC=O,0.28,,,,
CC(=O)N[C@@H](Cc1c[nH]c2ccccc12)NC(=O)[C@@H](Cc1c[nH]c2ccccc12)NC(=O)C(C)(C)N(C)C,0.15,20.1 nM,440 nM,,
Cc1[nH]c2ccccc2c1C[C@@H](NC(=O)[C@H](Cc1c[nH]cn1)NC(=O)[C@H](C)NC(=O)[C@@H](N)Cc1ccc(O)cc1)C(=O)N[C@@H](C)C(=O)N[C@@H](Cc1c[nH]c2ccccc12)C(=O)N[C@H](Cc1ccccc1)C(=O)N[C@@H](CCCCN)C(N)=O (H-YAH[dTrp(2-Me)]AW[dF]K-NH2),,12 nM,286 nM,,
Cc1[nH]c2ccccc2c1C[C@@H](NC(=O)[C@@H](N)Cc1c[nH]cn1)C(=O)N[C@@H](C)C(=O)N[C@@H](Cc1c[nH]c2ccccc12)C(=O)N[C@H](Cc1ccccc1)C(=O)N[C@@H](CCCCN)C(N)=O [EXAMORELIN] (H-H[dTrp(2-Me)]AW[dF]K-NH2),1,,,,
CC(C)(N)C(=O)N[C@](C)(Cc1c[nH]c2ccccc12)C(=O)N[C@H](Cc1c[nH]c2ccccc12)NC=O,0.12,,,,
CNC(C)(C)C(=O)N[C@H](Cc1c[nH]c2ccccc12)C(=O)N[C@H](Cc1c[nH]c2ccccc12)NC(=O)CCC1CCCCC1,0.16,,,,
CNC(C)(C)C(=O)N[C@H](Cc1c[nH]c2ccccc12)C(=O)N[C@H](Cc1c[nH]c2ccccc12)NC(=O)Cc1c[nH]c2ccccc12,0.17,,,,
CNC(C)(C)C(=O)N[C@H](Cc1c[nH]c2ccccc12)C(=O)N[C@](C)(Cc1c[nH]c2ccccc12)NC(C)=O,1,,,,
Cc1[nH]c2ccccc2c1C[C@@H](NC(=O)[C@@H](Cc1c(C)[nH]c2ccccc12)NC(=O)C(C)(C)N)C(N)=O (H-[Aib]-[dTrp(2-Me)]-[dTrp(2-Me)]-NH2),0.89,,,,
CC(C)(N)C(=O)N[C@H](Cc1c[nH]c2ccccc12)C(=O)N[C@H](Cc1c[nH]c2ccccc12)NC(=O)Cc1c[nH]c2ccccc12,0.16,,,,
CC(C)(N)C(=O)N[C@H](Cc1c[nH]c2ccccc12)C(=O)N[C@H](Cc1c[nH]c2ccccc12)NC(=O)Cc1ccccc1,0.11,,,,
CCNC(=O)N[C@@H](Cc1c[nH]c2ccccc12)NC(=O)[C@@H](Cc1c[nH]c2ccccc12)NC(=O)C(C)(C)N,,16.9 nM,162 nM,79.54 µg·min/L,
Cc1[nH]c2ccccc2c1C[C@H](NC=O)NC(=O)[C@@H](Cc1c(C)[nH]c2ccccc12)NC(=O)C(C)(C)N,0.08,,,,
CC(C)CC(=O)N[C@H](Cc1c[nH]c2ccccc12)C(=O)N[C@H](Cc1c[nH]c2ccccc12)NC=O,0.09,,,,
CC(=O)N[C@@H](Cc1c[nH]c2ccccc12)NC(=O)[C@@H](Cc1c[nH]c2ccccc12)NC(C)=O,0.13,,,,
CNC(C)(C)C(=O)N[C@H](Cc1c[nH]c2ccccc12)C(=O)N[C@H](Cc1c[nH]c2ccccc12)NC=O,0.64,39 nM,22.7 nM,,
O=CN[C@@H](Cc1c[nH]c2ccccc12)NC(=O)[C@@H](Cc1c[nH]c2ccccc12)NC(=O)C1CCNCC1,0.82,391 nM,1160 nM,,
CC(C)(N)C(=O)N[C@H](Cc1c[nH]c2ccccc12)C(=O)N[C@](C)(Cc1c[nH]c2ccccc12)NC=O,0.91,,,,
CCC(=O)N[C@@H](Cc1c[nH]c2ccccc12)NC(=O)[C@@H](Cc1c[nH]c2ccccc12)NC(=O)C(C)(C)N,0.69,185 nM,460 nM,,
CC(=O)N[C@@H](Cc1c[nH]c2ccccc12)N(C)C(=O)[C@@H](Cc1c[nH]c2ccccc12)NC(=O)C(C)(C)N,0.65,,,,
CC(C)(N)C(=O)N[C@H](COCc1ccccc1)C(=O)N1CCC2(CC1)CN(S(C)(=O)=O)c1ccccc12 [IBUTAMOREN],,,,544.55 µg·min/L,
Cc1[nH]c2ccccc2c1C[C@@H](NC(=O)[C@@H](N)Cc1cnc[nH]1)C(=O)N[C@@H](C)C(=O)N[C@@H](Cc1c[nH]c2ccccc12)C(=O)N[C@H](Cc1ccccc1)C(=O)N[C@@H](CCCCN)C(N)=O [EXAMORELIN] (H-H[dTrp(2-Me)]AW[dF]K-NH2),,18 nM,,,
CNC(C)(C)C(=O)N[C@H](Cc1c[nH]c2ccccc12)C(=O)N[C@@H](Cc1c[nH]c2ccccc12)N(C)C(C)=O,0.2,,,,

Structure (SMILES),Ratio (Rattus norvegicus),IC50 [1],IC50 [2],GH AUC 0-180 (Canis familiaris),GH peak [3]
NC1(C(=O)N[C@H](Cc2c[nH]c3ccccc23)C(=O)N[C@H](Cc2c[nH]c3ccccc23)NC=O)CCNCC1,0.95,1790 nM,337 nM,,
CNC(C)(C)C(=O)N[C@H](Cc1c[nH]c2ccccc12)C(=O)N[C@H](Cc1c[nH]c2ccccc12)NC(=O)C1CCCCN1 (some centres undefined),0.85,,,,
CS(=O)(=O)N[C@H](Cc1c[nH]c2ccccc12)C(=O)N[C@H](Cc1c[nH]c2ccccc12)NC=O,0.09,,,,
Cc1[nH]c2ccccc2c1C[C@@H](NC=O)NC(=O)[C@@H](Cc1c(C)[nH]c2ccccc12)NC(=O)C(C)(C)N,0.12,,,,
CC(C)(N)C(=O)N[C@@H](Cc1c[nH]c2ccccc12)C(=O)N[C@H](Cc1c[nH]c2ccccc12)NC=O,0.07,,,,
CN[C@H](Cc1c[nH]c2ccccc12)C(=O)N[C@H](Cc1c[nH]c2ccccc12)NC=O,0.09,,,,
CCC(=O)N[C@@H](Cc1c[nH]c2ccccc12)NC(=O)[C@@H](Cc1c[nH]c2ccccc12)NC(=O)C(C)(C)NC,0.93,> 10000 nM,167 nM,,
CNC(C)(C)C(=O)N[C@H](Cc1c[nH]c2ccccc12)C(=O)N[C@H](Cc1c[nH]c2ccccc12)NC(=O)CC(C)C,0.1,213 nM,397 nM,,
O=CN[C@@H](Cc1c[nH]c2ccccc12)NC(=O)[C@@H](Cc1c[nH]c2ccccc12)NS(=O)(=O)c1ccccc1,0.14,,,,
CC(C)(N)C(=O)N[C@H](Cc1c[nH]c2ccccc12)C(=O)N[C@H](Cc1c[nH]c2ccccc12)NC(=O)CCC1CCCCC1,0.15,,,,
CC(C)(N)C(=O)N[C@H](Cc1c[nH]c2ccccc12)C(=O)N[C@H](Cc1c[nH]c2ccccc12)NC=O [MACIMORELIN],1.31,22.9 nM,123 nM,675.35 µg·min/L,5.5 µg/L
CC(C)(N)C(=O)N[C@H](Cc1c[nH]c2ccccc12)C(=O)N[C@H](Cc1c[nH]c2ccccc12)NC(=O)C1CCCCN1 (some centres undefined),,21.5 nM,116 nM,87.06 µg·min/L,
CC(=O)N[C@@H](Cc1c[nH]c2ccccc12)NC(=O)[C@@H](Cc1c[nH]c2ccccc12)NC(=O)C1(N)CCNCC1,0.46,,,,
CNC(C)(C)C(=O)N[C@H](Cc1c[nH]c2ccccc12)C(=O)N[C@H](Cc1c[nH]c2ccccc12)NC(C)=O,1.38,74 nM,58 nM,85.85 µg·min/L,1.1 µg/L
CC(C)CC(=O)N[C@@H](Cc1c[nH]c2ccccc12)NC(=O)[C@@H](Cc1c[nH]c2ccccc12)NC(=O)C(C)(C)N,0.24,59.8 nM,535 nM,,
CNC(C)(C)C(=O)N[C@H](Cc1c[nH]c2ccccc12)C(=O)N[C@H](Cc1c[nH]c2ccccc12)NC(=O)Cc1ccccc1,0.16,,,,
CC(=O)N[C@@H](Cc1c[nH]c2ccccc12)NC(=O)[C@@H](Cc1c[nH]c2ccccc12)NC(=O)C1CCNCC1,0.53,> 10000 nM,807 nM,,
CNC(C)(C)C(=O)N[C@H](Cc1c[nH]c2ccccc12)C(=O)N[C@H](Cc1c[nH]c2ccccc12)N(C)C(C)=O,1.21,,,,
CC(=O)N[C@@H](Cc1c[nH]c2ccccc12)NC(=O)[C@@H](Cc1c[nH]c2ccccc12)NC(=O)C(C)(C)N,0.77,3850 nM,228 nM,,
CCOC(=O)N[C@@H](Cc1c[nH]c2ccccc12)NC(=O)[C@@H](Cc1c[nH]c2ccccc12)NC(=O)C(C)(C)N,0.2,16.2 nM,122 nM,,
CNC(C)(C)C(=O)N[C@H](Cc1c[nH]c2ccccc12)C(=O)N(C)[C@H](Cc1c[nH]c2ccccc12)NC(C)=O,,25.6 nM,29.5 nM,262.43 µg·min/L,
CC(=O)N[C@@H](Cc1c[nH]c2ccccc12)NC(=O)[C@@H](Cc1c[nH]c2ccccc12)NC(=O)CC(C)C,0.11,,,,
CC(C)(N)C(=O)N[C@@H](Cc1c[nH]c2ccccc12)C(=O)N[C@@H](Cc1c[nH]c2ccccc12)NC=O,0.08,,,,
